Source: ChEMBL document CHEMBL2029271, “Design and synthesis of cannabinoid receptor 1 antagonists for peripheral selectivity” (J Med Chem, 2012)

Tests used:
[1] = Metabolic stability in human hepatic S9 fraction assessed as compound remaining at 10 uM after 120 mins; assay type: ADME, Liver; details: s9, 2 h
Procedure, shortened: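 Human hepatic S9 (1 mg/ml) with 10 μM final compound in 50 mM potassium phosphate pH 7.4, 3 mM MgCl2, NADPH regenerating system (NADP 1 mM, glucose-6-phosphate 5 mM, G6PDH 1 unit/ml). Triplicates sampled at 0, 15, 30, 60, 120 min; stopped with 3 volumes acetonitrile; LC-MS/MS (MRM) against matrix standard curves; % parent remaining at 120 min.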

Cannabinoid receptor 1 [2] = target: T1, Cannabinoid receptor 1 (Homo sapiens, UniProt P21554); details: CHO-K1
T1 sequence (P21554 whole entry): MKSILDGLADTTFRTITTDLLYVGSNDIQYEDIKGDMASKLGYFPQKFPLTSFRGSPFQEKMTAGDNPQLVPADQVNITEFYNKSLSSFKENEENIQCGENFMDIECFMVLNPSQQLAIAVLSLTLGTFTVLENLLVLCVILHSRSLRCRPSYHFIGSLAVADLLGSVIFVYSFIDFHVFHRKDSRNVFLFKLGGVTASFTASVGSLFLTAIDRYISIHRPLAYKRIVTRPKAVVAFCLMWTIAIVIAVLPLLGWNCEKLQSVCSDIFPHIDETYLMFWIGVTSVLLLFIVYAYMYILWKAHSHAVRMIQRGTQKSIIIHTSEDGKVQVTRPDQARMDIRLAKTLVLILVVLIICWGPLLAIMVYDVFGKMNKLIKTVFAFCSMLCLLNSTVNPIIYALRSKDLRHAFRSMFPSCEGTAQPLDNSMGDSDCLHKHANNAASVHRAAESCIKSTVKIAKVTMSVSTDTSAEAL

Homo sapiens = species: Homo sapiens; assay: Selectivity ratio of Ki for CB2 receptor to Ki for human CB1 receptor
Plasma [3] = assay: Metabolic stability in human plasma assessed as compound remaining at 10 uM preincubated for 5 mins measured after 60 mins; assay type: ADME, cell-free; details: 1 h
Procedure, shortened: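 Human plasma, 1 ml per sample at 37°C, 5 min pre-incubation, then compound at 10 μM final, sampled at 0, 30 and 60 min. Reactions stopped with acetonitrile; LC-MS/MS (MRM) quantitation with standards in blank matrix; % parent remaining at 60 min.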

MDCK = assay: Permeability from apical to basal side of MDCK cells expressing human mdr1 gene; assay type: ADME, cell-based, Canis lupus familiaris; details: dog
Procedure, shortened: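 MDCK-mdr1 cells grown 4 days to confluence on Transwell-type filters in DMEM/F12 with 10% FBS and antibiotics. Compound added apically at 3.16 μM in HBSS with 25 mM D-glucose, HEPES-buffered to pH 7.4; 1 hr at 37°C. Apical and basal samples collected and analysed by LC-MS/MS (MRM).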

Cannabinoid receptor 1 [4] = target: T1, Cannabinoid receptor 1; assay: biochemical
Cannabinoid receptor 2 = Cannabinoid receptor 2 (Homo sapiens, UniProt P34972); assay: Displacement of [3H]CP55940 from CB2 receptor expressed in CHO-K1 cells; assay type: cell-based
Chain of Cannabinoid receptor 2 (P34972 whole entry): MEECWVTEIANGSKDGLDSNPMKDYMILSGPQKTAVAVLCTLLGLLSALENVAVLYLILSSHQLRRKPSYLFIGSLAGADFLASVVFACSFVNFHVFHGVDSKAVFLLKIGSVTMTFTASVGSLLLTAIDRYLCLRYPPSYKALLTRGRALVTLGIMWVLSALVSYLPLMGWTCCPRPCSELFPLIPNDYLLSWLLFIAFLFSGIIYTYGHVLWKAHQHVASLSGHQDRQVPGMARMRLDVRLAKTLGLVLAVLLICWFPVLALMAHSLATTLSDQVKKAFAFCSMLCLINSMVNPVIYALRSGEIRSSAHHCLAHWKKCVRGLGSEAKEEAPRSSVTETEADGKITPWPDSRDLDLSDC

Cannabinoid receptor 1 [5] = target: T1, Cannabinoid receptor 1; assay: biochemical; assay type: cell-based, CHO-K1
[6] = (§1) Plasma concentration in Sprague-Dawley rat at 10 mg/kg, po after 30 mins; assay type: ADME, organism-based; set-up: dose 10 mg/kg, route oral; details: Sprague-Dawley, plasma
Procedure, shortened: (§2)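 Orally dosed male Sprague Dawley rats (7–8 weeks; 10 mg/kg in corn oil) sampled by tail vein at 30 minutes. Plasma acetonitrile-precipitated with reserpine internal standard; supernatant injected undiluted for LC-MS/MS, with standards in blank plasma.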

Nucleic Acid [7] = assay: Ratio of drug level in brain to plasma in Sprague-Dawley rat at 10 mg/kg, po after 60 mins; assay type: ADME, organism-based; set-up: dose 10 mg/kg, route oral; details: 1 h
Procedure, shortened: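 Male Sprague Dawley rats, 7–8 weeks, dosed orally at 10 mg/kg in corn oil; plasma and brain collected 1 h post-dose (tail-vein blood also at 30 min). Acetonitrile precipitation with reserpine internal standard, brain left lobe homogenized in 50:50 ethanol:water; LC-MS/MS MRM with blank-matrix standards; brain:plasma concentration ratio.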

[8] = (§3) Drug uptake in Sprague-Dawley rat brain at 10 mg/kg, po after 60 mins; assay type: ADME, organism-based; set-up: dose 10 mg/kg, route oral; details: Sprague-Dawley, brain, read-out: Drug uptake
Procedure, shortened: (§4)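 Male Sprague Dawley rats, 7–8 weeks old, given 10 mg/kg orally (corn oil) or ip (1:1:18 ethanol:cremophor:saline). Brain taken 1 hour post-dose; left lobe homogenized in 50:50 ethanol:water, protein-precipitated with acetonitrile plus reserpine internal standard, analysed by LC-MS/MS against standards in blank brain homogenate.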

Nucleic Acid [9] = assay: Ratio of drug level in brain to plasma in Sprague-Dawley rat at 10 mg/kg, ip after 60 mins; assay type: ADME, organism-based; set-up: dose 10 mg/kg, route intraperitoneal; details: 1 h
Procedure, shortened: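 Male Sprague Dawley rats, 7–8 weeks, given 10 mg/kg ip in 1:1:18 ethanol:cremophor:saline; plasma and brain taken at 1 h. Plasma and left-lobe brain homogenate (50:50 ethanol:water) protein-precipitated with acetonitrile, reserpine internal standard; LC-MS/MS MRM vs standards in blank matrices; brain:plasma concentration ratio.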

[10] = Drug uptake in Sprague-Dawley rat brain at 10 mg/kg, ip after 60 mins; assay type: ADME, organism-based; set-up: dose 10 mg/kg, route intraperitoneal; details: read-out: Drug uptake; procedure, shortened: as §4
[11] = Plasma concentration in Sprague-Dawley rat at 10 mg/kg, po after 60 mins; assay type: ADME, organism-based; set-up: dose 10 mg/kg, route oral
Procedure, shortened: (§5)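 Male Sprague Dawley rats, 7–8 weeks old, dosed 10 mg/kg orally (corn oil) or ip (1:1:18 ethanol:cremophor:saline). Plasma collected 1 hour post-dose, acetonitrile-precipitated with reserpine internal standard, supernatant diluted in 50:50 methanol:water, quantified by LC-MS/MS against standards in blank plasma.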

[12] = Plasma concentration in Sprague-Dawley rat at 10 mg/kg, ip after 60 mins; assay type: ADME, organism-based; set-up: dose 10 mg/kg, route intraperitoneal; procedure, shortened: as §5
Plasma [13] = assay: as §1; assay type: ADME, organism-based; set-up: dose 10 mg/kg, route oral; details: in vivo, 0.5 h, BLD = below limit of detection; procedure, shortened: as §2
Brain = assay: as §3; assay type: ADME, organism-based; set-up: dose 10 mg/kg, route oral; details: in vivo, 1 h, BLD = below limit of detection; procedure, shortened: as §4
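Throughout, for Ke: antagonism measured as blockade of CP55940-evoked intracellular Ca2+ rise, read fluorometrically, in cells additionally carrying Galphaq16.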

| Ki (Cannabinoid receptor 1 [4]) [µM] | Structure (SMILES) | Stability [1] [%] | Ke (Cannabinoid receptor 1 [2]) [nM] | Ratio Ki (Homo sapiens) | Stability (Plasma [3]) [%] | permeability (MDCK) [%] | Ki (Cannabinoid receptor 2) [µM] | Ki (Cannabinoid receptor 1 [5]) [µM] | concentration at 0.5 h [6] [ng/mL] | BPR (Nucleic Acid [7]) | concentration at 1 h [8] [ng/mL] | BPR (Nucleic Acid [9]) | concentration at 1 h [10] [ng/mL] | concentration at 1 h [11] [ng/mL] | concentration at 1 h [12] [ng/mL] | Cp (Plasma [13]) | Drug uptake (Brain) |
| --- | --- | --- | --- | --- | --- | --- | --- | --- | --- | --- | --- | --- | --- | --- | --- | --- | --- |
| – | Cc1c(C(=O)N2CCC(NC(=O)OC(C)(C)C)(c3ccccc3)CC2)nn(-c2ccc(Cl)cc2Cl)c1-c1ccc(Cl)cc1 | 88 | 20.2 | 49.9 | > 90 | < 1 | – | – | – | – | – | – | – | – | – | – | – |
| 0.0004 | Cc1c(C(=O)N2CCC(C(N)=O)(c3ccccc3)CC2)nn(-c2ccc(Cl)cc2Cl)c1-c1ccc(Cl)cc1 | – | 0.4 | 1600 | – | 8 | – | – | – | – | – | – | – | – | – | – | – |
| – | Cc1c(C(=O)N2CCC(NC(=O)NCc3ccccc3)(c3ccccc3)CC2)nn(-c2ccc(Cl)cc2Cl)c1-c1ccc(Cl)cc1 | 18 | 2.1 | 398 | 82 | < 1 | 17.1 | 0.043 | – | – | – | – | – | – | – | – | – |
| – | Cc1c(C(=O)NC2CCN(C(=O)NC(C)(C)C)CC2)nn(-c2ccc(Cl)cc2Cl)c1-c1ccc(Cl)cc1 | – | 78 | 228 | 71 | < 1 | 3.35 | 0.0147 | 5.08 | 0.16 | 4.46 | 0.379 | 25.5 | 28 | 67.4 | – | – |
| – | Cc1c(C(=O)NC2CCN(C(=O)OC(C)(C)C)CC2)nn(-c2ccc(Cl)cc2Cl)c1-c1ccc(Cl)cc1 | > 90 | 4.7 | 878 | > 90 | < 1 | 2.51 | 0.0029 | – | – | – | 0.0214 | 4.2 | 13.2 | 197 | BLD | BLD |
| – | Cc1c(C(=O)N2CCC(NC(=O)NC(C)(C)C)(c3ccccc3)CC2)nn(-c2ccc(Cl)cc2Cl)c1-c1ccc(Cl)cc1 | 88 | 2.4 | 425 | > 90 | < 1 | 20 | – | 3.72 | – | – | 0.032 | 12.4 | 10.3 | 386 | – | BLD |
